In paper PMC6896334 (Cell reports, 2019):
Several values for one entry are separate records, joined by “and”; a condition that tells them apart may be missing. Identical values can stand only once.

Columns and labels:
[1] = target: T1, Id1 (59–104) (Mus musculus, UniProt P20067); assay: UV crosslinking of AGX51-XL2 to purified Id1 and mass spectrometry; assay type: binding; conditions: 10-fold excess of AGX51
T1 sequence (P20067 59-104): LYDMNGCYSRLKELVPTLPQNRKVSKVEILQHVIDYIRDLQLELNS
Summary of the method: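 Purified Id1 (aa 59–104, 1 µg) was mixed in the dark with 19.7 ng of a benzophenone photoreactive test-compound analog in DMSO and UV-irradiated for 20 min, with a no-UV control. Samples were run in the dark on a 15% denaturing gel and silver stained. Bands were excised for mass spectrometry.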

[2] = target: T2, E47-ID1 cellular complex (Homo sapiens, UniProt P41134); assay: Immunoprecipitation of endogenous ID1 and E47 in HCT116 cells; assay type: cell-based; conditions: HCT116, 60 μM, 1 h
T2 sequence (P41134 1-155): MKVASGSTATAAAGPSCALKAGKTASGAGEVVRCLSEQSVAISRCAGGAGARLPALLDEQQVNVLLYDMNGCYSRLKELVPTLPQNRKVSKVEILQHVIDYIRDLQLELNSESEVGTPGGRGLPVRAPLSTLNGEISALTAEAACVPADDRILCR
Summary of the method: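 HCT116 cells were exposed for 1 h and lysed in NP40 or RIPA buffer with phosphatase/protease inhibitors, then cleared 15 min at 15,000 rpm, 4°C. Lysates were immunoprecipitated overnight at 4°C with anti-ID1 or anti-E2A plus protein G/A beads, washed four times and eluted in SDS sample buffer. SDS-PAGE/PVDF blots (5% milk in TBS-0.1% Tween20) were probed for ID1 (1:500) or E2A (1:1000), alongside whole-cell lysate blots.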

[3] = target: T3, ID1 (Homo sapiens, UniProt P41134); assay: Western blot for ID1 in HUVECs; assay type: cell-based; conditions: 0–40 μM, 24 h
T3 sequence (P41134 1-155): T2 sequence (P41134 1-155)
Summary of the method: (§1)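 HUVECs treated with 0–40 µM test compound for 24 h. Whole-cell lysates were immunoblotted for the target protein. Infrared band intensities were blank-subtracted and normalised to tubulin.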

[4] = test system: HCT116 cells; assay: HCT116 cell cycle analysis; assay type: cell-based, human; conditions: HCT116, 40 μM, 4-24 hours
Summary of the method: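 Cells exposed to test compound or DMSO, then trypsinised, PBS-washed and fixed in 70% ethanol at −20°C. After centrifugation and PBS wash, cells were stained in PI/RNase buffer for 15 min at room temperature. DNA content was analysed by flow cytometry.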

[5] = Water solubility; assay type: physicochemical
[6] = test system: HUVECs; assay: HUVEC cell growth; assay type: cell-based, human; conditions: 20 μM, 5 days
Summary of the method: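 HUVECs seeded at 38,000 cells per 24-well well, in triplicate for each time point, with 20 µM test compound or DMSO. Viable cells were counted by trypan blue exclusion on days 1, 3 and 5 after seeding.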

[7] = test system: ID1, ID2, ID3, and ID4; assay: Western blot for ID proteins in HCT116 cells; assay type: cell-based, human; conditions: HCT116, 40 μM, 0-48 hours
[8] = test system: Cyclin D1; assay: Western blot for Cyclin D1 in HUVECs; assay type: cell-based, human; conditions: 0–40 μM, 24 h
Summary of the method: as §1

[9] = test system: ID1 mRNA; assay: qRT-PCR for ID1 in HCT116 cells; assay type: cell-based, human; conditions: HCT116, 40 μM, 24 hours
Summary of the method: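 ID1 transcript measured by qRT-PCR after treatment, using validated QuantiTect primer sets with GAPDH as reference. Fold change was calculated by the delta-delta CT method.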

[10] = test system: choroidal neovascularization; assay: Laser-induced choroidal neovascularization; assay type: in vivo, mouse
Summary of the method: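 Female C57BL/6 mice aged 4–6 weeks had laser rupture of Bruch's membrane at three sites per eye. Test compounds (1 or 5 µg) or DMSO were given intravitreally. At day 14, choroidal flat mounts were stained with FITC-Griffonia simplicifolia lectin, and CNV area was measured by fluorescence image analysis by an observer masked to group.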

[11] = target: T4, Id1 (Mus musculus, UniProt P20067); assay: Circular dichroism; assay type: binding; conditions: AGX51 0–50 μM; AGXA 0–110 μM in DMSO
T4 sequence (P20067 1-148 isoform P20067-2): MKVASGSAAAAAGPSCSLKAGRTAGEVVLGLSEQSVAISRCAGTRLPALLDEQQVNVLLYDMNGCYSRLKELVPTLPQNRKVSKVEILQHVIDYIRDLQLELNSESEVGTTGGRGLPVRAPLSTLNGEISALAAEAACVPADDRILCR

[12] = Pharmacokinetics in serum after i.p. injection; assay type: in vivo, mouse; conditions: for mean maximum serum concentration: mice
Summary of the method: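 Eight-week-old male BALB/c mice received a single i.p. dose of 30, 50 or 100 mg/kg in 70% DMSO, with another group given 100 mg/kg in 100% DMSO (n = 3 per group). Blood was drawn at 30 min, 1, 3, 6 and 24 h. […] was quantified by a validated LC-MS protocol.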

## CCC(=O)N(CCC(c1ccc2c(c1)OCO2)c1ccccc1OC)Cc1ccccc1 (centres unmarked) [AGX51, N-(3-(benzo[d][1,3]dioxol-5-yl)-3-(2-methoxyphenyl)propyl)-N-benzylpropionamide]
[1]
  AGX51-XL2 binding to Id1 in the presence of competitor: significant decrease in AGX51-XL2 binding to Id1
[2]
  levels of co-precipitated E47 / ID1: markedly reduced the levels of the co-precipitated proteins
[3]
  concentration at which a significant decrease in ID1 protein levels was observed: 10 µM
[4]
  cell cycle effect: G0/G1 growth arrest
[5]
  water solubility: water insoluble
[6]
  cell viability / growth: reduced cell viability
[7]
  ID1, ID2, ID3 and ID4 protein levels: reduced levels of ID1, ID2, ID3, and ID4
[8]
  Cyclin D1 levels: reduction in Cyclin D1 levels
[9]
  ID1 mRNA levels: increase in ID1 mRNA levels
[10]; intravitreal 5 μg on days 1 and 7, day 14, p < 0.05
  area of CNV: effective at significantly reducing CNV
[10]; twice-daily i.p. injections ~30 mg/kg (500 μg), 14 days, vs vehicle, p < 0.05
  area of CNV: significantly reduced CNV
[10]; two intravitreal injections of 10 μg 1 week apart, day 14, vs vehicle, p < 0.05
  area of CNV: significantly suppressed CNV
[11]
  effect on Id1 secondary structure (CD spectra): significant alteration in the 2° structure of Id1
[12]; male, BALB/c, mouse, serum, ip
  half-life: ~3 h
[12]; i.p. 30 mg/kg in 70% DMSO, 30 mg/kg
  mean maximum serum concentration: 1.1 μg/mL and 2.7 μM
[12]; i.p. 50 mg/kg in 70% DMSO, 50 mg/kg
  mean maximum serum concentration: 1.6 μg/mL and 4 μM
[12]; i.p. 100 mg/kg in 70% DMSO, compared with lower doses
  mean maximum serum concentration: not increased further
